The test system of the assay is Mus musculus. As to the kind of experiment: Antidiabetic activity in ob/ob mouse assessed as reduction in blood glucose AUC (0 to 120 mins) at 40 mg/kg, po administered as single dose pretreated for 30 mins followed by glucose-challenge by glucometric analysis relative to control. It counts as functional. Also on record: scale not given: the % may be the effect or the level left. The essentials: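 Male ob/ob mice (six weeks old on arrival, acclimatized one week) were fasted 12 h and randomized (n = 6/group). Each received a single oral dose in 0.5% carboxymethyl cellulose vehicle, then 3 g/kg oral glucose 30 min later. Blood glucose was measured by glucometer at −30, 0, 15, 30, 60 and 120 min. Glucose AUC0-120min was calculated, mean ± SD.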

As for `Cc1cc(OCCCS(C)(=O)=O)cc(C)c1-c1cccc(COc2ccc3c(c2)OC[C@H]3CC(=O)O)c1`, the Activity came to 15.7%.

The values are drawn from ChEMBL document CHEMBL4422628, “Discovery of first-in-class thiazole-based dual FFA1/PPARδ agonists as potential anti-diabetic agents” (Eur J Med Chem, 2019).
